In ChEMBL document CHEMBL3045155, “Design, synthesis, and insecticidal activities of novel monohalovinylated pyrethroids” (2011):
Values after ≈ are worked out from the molar mass of the structure shown.

Tests used:
Assay type in all cases: functional
Culex pipiens pallens [1] = experiment: Insecticidal activity against Culex pipiens pallens (mosquito) fourth-instar larvae assessed as insect mortality measured 24 hr post compound exposure by dipping method; settings: for LC50: Culex pipiens, 24 h
Culex pipiens pallens [2] = experiment: Potency index, ratio of LC50 for cypermethrin to LC50 for test compound against Culex pipiens pallens (mosquito) fourth-instar larvae assessed as insect mortality measured 24 hr post compound exposure by dipping method
Mythimna separata = experiment: Insecticidal activity against Mythimna separata (Oriental armyworm) grown on compound pre-treated corn leaves assessed as insect mortality measured 48 hr post compound exposure
In short: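 Leaves on filter paper in Petri dishes dipped 5 s in test solutions (acetone, diluted with water) and air-dried, then infested with 10 third-instar larvae; concentrations 500.0 down to 0.25 mg L-1; triplicate per concentration; 26 ± 1 °C, 70 ± 10% RH; percentage mortality at 48 h.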

Row | SMILES | LC95 (Culex pipiens pallens [1]) [µg/mL] | LC50 (Culex pipiens pallens [1]) [µg/mL] | RatioLC50 (Culex pipiens pallens [2]) | LC50 (Mythimna separata) [µg/mL]
1 | CC1(C)C(C=C(Cl)Cl)C1C(=O)OC(C#N)c1cccc(Oc2ccccc2)c1 (stereo not drawn) [ALPHA-CYPERMETHRIN] | 0.0286 (≈ 0.0687 µM) | 0.0106 (≈ 0.0255 µM) | 100 | 
2 | CC1(C)[C@H](C(=O)O[C@H](C#N)c2cccc(Oc3ccccc3)c2)[C@@H]1C=C(Br)Br [DELTAMETHRIN] | 0.0033 (≈ 0.00653 µM) | 0.0012 (≈ 0.00238 µM) | 883 | 0.149 (≈ 0.294 µM)
3 | C=CCC1=C(C)C(COC(=O)C[C@H]2[C@@H](/C=C/Br)C2(C)C)CC1=O (relative stereo) | 0.7054 (≈ 1.85 µM) | 0.44 (≈ 1.15 µM) | 2.4 | 
4 | CC1(C)[C@H](/C=C/Cl)[C@H]1CC(=O)OCc1c(F)c(F)cc(F)c1F (relative stereo) | 0.358 (≈ 1.02 µM) | 0.249 (≈ 0.71 µM) | 4.3 | 
